This is an account of results in ChEMBL document CHEMBL2203168, “Amine linked flavonoid dimers as modulators for P-glycoprotein-based multidrug resistance: structure-activity relationship and mechanism of modulation” (J Med Chem, 2012).

In general, EC50 refers to the concentration needed to bring the measured effect to its halfway point. By IC50 is commonly meant the concentration that inhibits the measured activity by half. Higher therefore signals weaker potency. By Ki is commonly meant a measure of affinity in units of concentration, obtained from inhibition or displacement.

Molecules are shown by their SMILES. In brackets after ≈: the same amount, converted by molar mass.

For data set [1], the target named is T1, ATP-dependent translocase ABCB1 (Homo sapiens, UniProt P08183). Kind of data set: Inhibition of P-gp overexpressed in human MDA435/LCC6MDR cells assessed as accumulation of doxorubicin after 150 mins by fluorescence spectrophotometric analysis. It is filed as cell-based. The conditions noted are these: 2.5 h. Summed up:
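1 × 10⁶ LCC6MDR or LCC6 cells incubated with 20 μM DOX and graded modulator for 150 min at 37 °C, with 0.4% DMSO as negative control. Cells washed and lysed in 0.75 M HCl, 0.2% Triton X-100 in isopropanol. DOX fluorescence read at ex 460/em 610 nm. N = 2–5.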

For data set [2], the species on record is Homo sapiens. Kind of data set: Inhibition of P-gp-mediated paclitaxel resistance in human LCC6MDR cells assessed as fold decrease in paclitaxel IC50 for cytotoxic activity at 1 uM after 5 days by MTS assay relative to parental cells. The class given is cell-based.
Data set [3] in a line: Reversal of P-gp-mediated vinblastin-resistance in human LCC6MDR cells after 5 days by MTS assay. It is filed as cell-based. The conditions noted are these: 120 h. (Formazan colour is commonly taken as a measure of viable cells.)
The species entered for data set [4] is Homo sapiens. Kind of data set: Reduction in P-gp-mediated drug uptake in human MDA435/LCC6MDR cells at 10 uM for 120 mins by HPLC analysis relative to parental cells. It is filed as cell-based. Summed up:
(§1)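 7.5 × 10⁶ LCC6 or LCC6MDR cells in 5 mL DMEM incubated with compound at 10 or 100 μM for 120 min at 37 °C. Cells washed, lysed by freeze–thaw in acetonitrile with 20% formic acid, and processed. Compound quantified by normal-phase HPLC-UV at 315 nm against a chloroform calibration curve of 0.25–25 μg/mL. N = 1–2.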

Data set [5] in a line: Reversal of P-gp-mediated daunorubicin-resistance in human LCC6MDR cells after 5 days by MTS assay. It is filed as cell-based. The conditions noted are these: 120 h.
Data set [6] addresses T2, Broad substrate specificity ATP-binding cassette transporter ABCG2 (Homo sapiens, UniProt Q9UNQ0).
T2 sequence (Q9UNQ0 whole entry): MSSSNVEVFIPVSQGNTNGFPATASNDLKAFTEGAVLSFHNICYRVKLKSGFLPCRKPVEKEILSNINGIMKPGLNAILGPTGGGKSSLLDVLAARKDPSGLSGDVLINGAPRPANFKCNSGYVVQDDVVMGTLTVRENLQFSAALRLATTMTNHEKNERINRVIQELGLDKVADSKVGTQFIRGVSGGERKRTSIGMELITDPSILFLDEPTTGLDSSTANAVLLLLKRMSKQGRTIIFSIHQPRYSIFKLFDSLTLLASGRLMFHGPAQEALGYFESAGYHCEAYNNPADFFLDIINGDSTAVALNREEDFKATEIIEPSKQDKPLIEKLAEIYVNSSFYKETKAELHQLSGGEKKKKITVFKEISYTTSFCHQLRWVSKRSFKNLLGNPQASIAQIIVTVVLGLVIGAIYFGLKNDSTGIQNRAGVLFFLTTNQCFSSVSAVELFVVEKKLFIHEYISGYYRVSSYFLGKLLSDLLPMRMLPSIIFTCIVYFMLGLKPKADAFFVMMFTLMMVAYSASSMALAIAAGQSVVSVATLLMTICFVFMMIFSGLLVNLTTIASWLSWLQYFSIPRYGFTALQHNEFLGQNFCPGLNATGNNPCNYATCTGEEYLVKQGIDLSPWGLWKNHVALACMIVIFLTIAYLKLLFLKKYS
Kind of data set: Inhibition of BCRP-mediated topotecan resistance in human HEK293/R2 cells assessed as fold decrease in topotecan IC50 for cytotoxic activity at 0.5 uM after 5 days by MTS assay relative to parental cell. The class given is cell-based. The conditions noted are these: hek293/r2, 120 h. Summed up: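 Viability read by MTS. Topotecan IC50 taken from dose-response curves. Fold change = IC50 without modulator / IC50 with modulator. Parental HEK293/pcDNA3.1 tested for reference. N = 2−4 independent experiments, mean ± SEM.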

The next data set has as its target P-gp (ABCB1) (Homo sapiens, UniProt P08183). Kind of data set: Increase in human P-gp ATPase activity at 200 uM by luciferase assay relative to basal level. The conditions noted are these: read-out: FC. The method in brief: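 Human P-gp membrane fraction (about 25 μg) incubated with compound at 200 μM, 0.5% DMSO basal or 100 μM vanadate. Reaction started with 5 mM MgATP, 1 h at 37 °C. Remaining ATP read by luciferase luminescence after 20 min at room temperature. Activity normalized to basal and given as stimulation fold. N = 2.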

A short description of data set [7]: Reversal of P-gp-mediated mitoxantrone-resistance in human LCC6MDR cells after 5 days by MTS assay. It is filed as cell-based. The conditions noted are these: 120 h.
For data set [8], the species on record is Homo sapiens. Briefly: Inhibition of P-gp-mediated paclitaxel resistance in human LCC6MDR cells assessed as fold decrease in paclitaxel IC50 for cytotoxic activity at 0.5 uM after 5 days by MTS assay relative to parental cells. It is filed as cell-based.
Data set [9] can be described thus: Cytotoxicity against human LCC-6 cells after 72 hrs. The class given is functional, cell-based. The conditions noted are these: LCC-6, 72 h. The method in brief: (§2)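 Cells seeded at 1 × 10⁴ per well in supplemented DMEM and given graded doses of dimer for 72 h at 37 °C, 5% CO₂. Survival measured and IC50 derived. N = 1–3 independent experiments, mean ± SEM.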

Data set [10] can be described thus: Reversal of P-gp-mediated doxorubicin-resistance in human LCC6MDR cells after 5 days by MTS assay. The class given is cell-based. The conditions noted are these: 120 h.
Data set [11] addresses T1, ATP-dependent translocase ABCB1. Kind of data set: Competitive inhibition of P-gp overexpressed in human MDA435/LCC6MDR cells assessed as accumulation of doxorubicin by Lineweaver-Burk plot analysis. It is filed as cell-based.
For data set [12], the species on record is Homo sapiens. Kind of data set: Reduction in P-gp-mediated drug uptake in human MDA435/LCC6MDR cells at 100 uM for 120 mins by HPLC analysis relative to parental cells. The class given is cell-based. Summed up:
as §1

For data set [13], the target named is Multidrug resistance-associated protein 1 (Homo sapiens, UniProt P33527). Briefly: Inhibition of MRP1-mediated doxorubicin resistance in human 2008/MRP1 cells assessed as fold decrease in doxorubicin IC50 for cytotoxic activity at 0.5 uM after 5 days by MTS assay relative to parental cell. The conditions noted are these: 2008/mrp1, 120 h. It is filed as cell-based.
Sequence of Multidrug resistance-associated protein 1 (P33527 whole entry): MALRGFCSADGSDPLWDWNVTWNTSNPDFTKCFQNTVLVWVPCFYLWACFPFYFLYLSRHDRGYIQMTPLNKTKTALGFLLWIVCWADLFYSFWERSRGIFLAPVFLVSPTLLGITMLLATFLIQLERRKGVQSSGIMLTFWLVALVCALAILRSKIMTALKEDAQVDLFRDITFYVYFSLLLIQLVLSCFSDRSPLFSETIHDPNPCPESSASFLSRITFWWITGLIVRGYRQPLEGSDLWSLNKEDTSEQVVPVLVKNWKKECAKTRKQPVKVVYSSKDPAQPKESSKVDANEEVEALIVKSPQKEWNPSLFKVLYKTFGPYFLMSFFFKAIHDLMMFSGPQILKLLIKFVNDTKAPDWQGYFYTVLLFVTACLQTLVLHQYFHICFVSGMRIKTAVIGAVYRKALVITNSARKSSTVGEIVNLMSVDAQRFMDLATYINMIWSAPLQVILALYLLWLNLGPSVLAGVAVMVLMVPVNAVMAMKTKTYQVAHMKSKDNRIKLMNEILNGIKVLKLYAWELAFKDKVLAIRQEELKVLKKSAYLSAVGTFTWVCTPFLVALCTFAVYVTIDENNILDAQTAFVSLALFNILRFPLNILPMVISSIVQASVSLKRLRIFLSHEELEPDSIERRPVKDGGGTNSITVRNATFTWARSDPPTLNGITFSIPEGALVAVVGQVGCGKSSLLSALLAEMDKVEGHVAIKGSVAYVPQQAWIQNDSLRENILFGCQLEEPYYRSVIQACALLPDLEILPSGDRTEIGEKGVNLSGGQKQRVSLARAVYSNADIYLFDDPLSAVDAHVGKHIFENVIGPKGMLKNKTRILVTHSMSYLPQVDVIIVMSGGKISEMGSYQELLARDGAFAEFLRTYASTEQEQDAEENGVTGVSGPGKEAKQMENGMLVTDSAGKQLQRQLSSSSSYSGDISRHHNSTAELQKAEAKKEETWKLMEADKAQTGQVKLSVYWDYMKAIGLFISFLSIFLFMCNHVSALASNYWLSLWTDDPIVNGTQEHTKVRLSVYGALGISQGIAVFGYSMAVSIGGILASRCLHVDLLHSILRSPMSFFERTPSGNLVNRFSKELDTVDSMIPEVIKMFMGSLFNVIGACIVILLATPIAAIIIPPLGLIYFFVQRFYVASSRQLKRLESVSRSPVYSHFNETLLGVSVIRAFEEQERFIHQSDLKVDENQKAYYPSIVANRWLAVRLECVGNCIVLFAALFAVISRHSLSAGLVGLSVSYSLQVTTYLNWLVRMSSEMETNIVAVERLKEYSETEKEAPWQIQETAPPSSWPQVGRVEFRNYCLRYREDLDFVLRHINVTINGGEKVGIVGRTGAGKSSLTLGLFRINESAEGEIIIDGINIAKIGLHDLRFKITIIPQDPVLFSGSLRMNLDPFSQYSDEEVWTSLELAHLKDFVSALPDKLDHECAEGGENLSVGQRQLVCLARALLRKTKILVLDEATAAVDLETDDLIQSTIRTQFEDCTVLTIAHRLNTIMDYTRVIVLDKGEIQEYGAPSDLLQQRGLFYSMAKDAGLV

A short description of data set [14]: Reversal of P-gp-mediated paclitaxel-resistance in human LCC6MDR cells after 5 days by MTS assay. The class given is cell-based. The conditions noted are these: 120 h.
In another data set the test system is L929. Kind of data set: Cytotoxicity against mouse L929 cells after 72 hrs. It is filed as cell-based. The conditions noted are these: L929, 72 h. The method in brief:
as §2

Data set [15] has as its target T1, ATP-dependent translocase ABCB1. Briefly: Competitive inhibition of P-gp overexpressed in human MDA435/LCC6MDR cells assessed as accumulation of doxorubicin by Dixon plot analysis. The class given is cell-based.
Data set [16] is described as follows: Therapeutic index, ratio of IC50 for L929 cells to EC50 for reversing paclitaxel resistance in human MDA435/LCC6MDR cells. It is filed as cell-based. The conditions noted are these: L929 cells (IC50) and MDA435/LCC6MDR cells (EC50).
In a further data set the test system is MDR. Kind of data set: Cytotoxicity against human MDA435/LCC6MDR cells expressing MDR after 72 hrs. The class given is functional, cell-based. The method in brief: as §2
A short description of data set [17]: Reversal of P-gp-mediated vincristine-resistance in human LCC6MDR cells after 5 days by MTS assay. The class given is cell-based. The conditions noted are these: 120 h.

T1 sequence (P08183 whole entry): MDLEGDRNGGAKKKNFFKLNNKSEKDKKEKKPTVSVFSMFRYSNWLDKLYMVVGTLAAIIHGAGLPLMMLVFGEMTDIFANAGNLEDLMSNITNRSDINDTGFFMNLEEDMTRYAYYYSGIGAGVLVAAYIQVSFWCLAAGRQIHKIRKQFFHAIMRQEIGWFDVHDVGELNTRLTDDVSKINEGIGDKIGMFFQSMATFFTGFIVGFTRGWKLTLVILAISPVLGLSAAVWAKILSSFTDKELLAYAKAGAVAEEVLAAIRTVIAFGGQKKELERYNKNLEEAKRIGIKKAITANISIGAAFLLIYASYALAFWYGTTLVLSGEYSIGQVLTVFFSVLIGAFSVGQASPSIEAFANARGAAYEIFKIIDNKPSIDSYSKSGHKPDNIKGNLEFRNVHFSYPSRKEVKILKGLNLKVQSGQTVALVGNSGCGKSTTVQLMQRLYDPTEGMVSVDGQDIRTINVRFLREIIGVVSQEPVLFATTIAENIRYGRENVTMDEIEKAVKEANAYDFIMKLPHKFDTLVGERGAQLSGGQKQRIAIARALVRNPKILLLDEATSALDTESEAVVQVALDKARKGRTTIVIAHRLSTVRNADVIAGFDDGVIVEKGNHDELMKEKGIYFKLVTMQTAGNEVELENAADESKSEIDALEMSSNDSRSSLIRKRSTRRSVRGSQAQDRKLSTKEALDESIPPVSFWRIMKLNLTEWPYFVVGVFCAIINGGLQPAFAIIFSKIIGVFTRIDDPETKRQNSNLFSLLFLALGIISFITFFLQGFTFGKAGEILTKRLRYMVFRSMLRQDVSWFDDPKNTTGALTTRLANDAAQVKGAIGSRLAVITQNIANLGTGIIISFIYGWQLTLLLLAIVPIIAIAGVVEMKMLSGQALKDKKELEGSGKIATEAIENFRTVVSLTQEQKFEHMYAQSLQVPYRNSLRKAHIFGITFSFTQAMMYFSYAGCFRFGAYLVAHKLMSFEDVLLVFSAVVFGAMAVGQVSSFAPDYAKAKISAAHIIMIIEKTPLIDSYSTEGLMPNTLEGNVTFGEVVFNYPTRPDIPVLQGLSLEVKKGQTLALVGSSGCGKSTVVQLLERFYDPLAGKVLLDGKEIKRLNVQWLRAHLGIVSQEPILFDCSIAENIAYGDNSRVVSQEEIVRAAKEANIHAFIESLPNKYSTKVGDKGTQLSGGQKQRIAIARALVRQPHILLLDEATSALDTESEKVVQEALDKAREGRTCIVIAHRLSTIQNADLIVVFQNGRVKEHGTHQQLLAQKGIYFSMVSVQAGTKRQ
Sequence of P-gp (ABCB1) (P08183 whole entry): as above

`COc1ccc(CCN(C)CCCC(C#N)(c2ccc(OC)c(OC)c2)C(C)C)cc1OC` (configuration not stated): in [1], the MIC was 8 µM (≈ 3.64 µg/mL) and the “inhibition (INH)” value is on record as “Dose-dependent effect”.
For `O=c1cc(-c2ccc(OCCOCCN(CCOCCOc3ccc(-c4cc(=O)c5ccccc5o4)cc3)Cc3ccccc3)cc2)oc2ccccc12`, the Ratio worked out at 139 in the data set listed under Homo sapiens [2], 3.8 in data set [6], 58.9 in the data set filed under Homo sapiens [8] and 2.1 in data set [13]. Further, the EC50 in data set [3] was found to be 173 nM; in [5], 95 nM; in data set [7] it was 90 nM; in data set [10], 131 nM; in data set [14], 148 nM; in [17] it was 179 nM. Further, the fold change (FC) is 1.7 in the data set listed under Homo sapiens [4] and 2.1 in the data set filed under Homo sapiens [12]. Moreover, the fold induction at 200 µM on P-gp (ABCB1) came out at 2.7. The MIC in data set [1] stood at 0.5 µM (≈ 0.362 µg/mL). In addition, the “inhibition (INH)” value in data set [1] is listed as “Dose-dependent effect”. The IC50 was above 75 µM in data set [9], 85 µM in the data set with L929 and above 63 µM in the data set on MDR. Also, the Ki in [11] amounted to 340 nM; in data set [15], 280 nM. Moreover, the selectivity ratio in data set [16] was determined as 574.
In the case of `O=c1cc(-c2ccc(OCCOCCN(CCOCCOc3ccc(-c4cc(=O)c5ccccc5o4)cc3)Cc3ccc([N+](=O)[O-])cc3)cc2)oc2ccccc12`, the Ratio was determined as 128 in the data set filed under Homo sapiens [2] and 43.7 in the data set listed under Homo sapiens [8]. Further, the IC50 in [9] is 86.8 µM; in the data set on L929, 88 µM; in the data set with MDR it was above 90 µM. In data set [14], the EC50 turned out to be 189 nM. Moreover, the selectivity ratio in data set [16] is 466.
Turning to `CC(C)(C)OC(=O)N(CCOCCOc1ccc(-c2cc(=O)c3ccccc3o2)cc1)CCOCCOc1ccc(-c2cc(=O)c3ccccc3o2)cc1`, the Ratio in the data set listed under Homo sapiens [2] stood at 69.6; in the data set filed under Homo sapiens [8] it was 11.1. The results for the concentration for half-maximal inhibition (IC50) (in data set [9]; in the data set with L929; with MDR) were 8 µM, 11.1 µM and 6.2 µM, respectively. Also, in [14], the EC50 turned out to be 320 nM. In [16], the selectivity ratio stood at 34.7.
As for `O=c1cc(-c2ccc(OCCOCCN(CCOCCOc3ccc(-c4cc(=O)c5ccccc5o4)cc3)Cc3ccc(C(F)(F)F)cc3)cc2)oc2ccccc12`, the Ratio in the data set listed under Homo sapiens [2] was found to be 90.1; in the data set filed under Homo sapiens [8] it was 37.3. The IC50 was above 100 µM in data set [9], 32.7 µM in the data set with L929 and above 100 µM in the data set with MDR. In addition, the EC50 in data set [14] turned out to be 150 nM. In addition, the selectivity ratio in data set [16] was found to be 218.
Consider `O=c1cc(-c2ccc(OCCOCCN(CCCc3ccccc3)CCOCCOc3ccc(-c4cc(=O)c5ccccc5o4)cc3)cc2)oc2ccccc12`, for which the Ratio was found to be 56.7 in the data set listed under Homo sapiens [2] and 12.5 in the data set filed under Homo sapiens [8]. Moreover, the IC50 in [9] was above 100 µM; in the data set with L929 it was 9.5 µM; with MDR, above 100 µM. The EC50 in data set [14] was determined as 250 nM. Moreover, the selectivity ratio in [16] is 38.
As to `O=c1cc(-c2ccc(OCCOCCN(CCOCCOc3ccc(-c4cc(=O)c5ccccc5o4)cc3)Cc3ccc(F)cc3)cc2)oc2ccccc12`, the results for the Ratio in the data set filed under Homo sapiens [2] and in the data set listed under Homo sapiens [8] were 109 and 31.2, respectively. Moreover, the results for the IC50 (in data set [9]; in the data set with L929; with MDR) were above 100 µM, 19.7 µM and above 83 µM, respectively. Also, the EC50 in data set [14] was found to be 255 nM. Also, the selectivity ratio in [16] came to 77.3.
Regarding `O=c1cc(-c2ccc(OCCOCCN(CCOCCOc3ccc(-c4cc(=O)c5ccccc5o4)cc3)Cc3cccc(F)c3)cc2)oc2ccccc12`, the Ratio in the data set listed under Homo sapiens [2] is 118; in the data set filed under Homo sapiens [8], 36.5. In addition, the IC50 in [9] was above 100 µM; in the data set with L929, above 87 µM; in the data set on MDR it was above 100 µM. Moreover, in data set [14], the EC50 amounted to 258 nM. Also, the selectivity ratio in data set [16] is above 337.
Consider `O=c1cc(-c2ccc(OCCOCCN(CCOCCOc3ccc(-c4cc(=O)c5ccccc5o4)cc3)Cc3ccccc3F)cc2)oc2ccccc12`, for which the results for the Ratio in the data set filed under Homo sapiens [2] and in the data set filed under Homo sapiens [8] were 102 and 43.7, respectively. Also, the IC50 (in data set [9]; with L929; in the data set on MDR) was above 100 µM in each case. The EC50 in data set [14] came out at 179 nM. Also, the selectivity ratio in [16] was above 559.
